Published values gathered from unrelated publications.
Protocols differ between the studies behind these lines.
Target: Platelet-derived growth factor receptor alpha (PDGFRA, Homo sapiens, UniProt P16234)

| Structure (SMILES) | assay | conditions | remaining binding [%] |
| --- | --- | --- | --- |
| O=C(NCC1CCOCC1)c1n[nH]cc1NC(=O)c1c(F)cccc1F | binding, competition with immobilised ligand | 1 µM | 84 |
| COc1ccc2c(c1)O[C@@H](c1ccc(OC)c(OC)c1)C[C@H]2NC(=O)C1(c2ccc3c(c2)OC(F)(F)O3)CC1 | cell-free assay, competition with immobilised ligand | 1 µM | 78 |
| O=C(NCCCN1CCOCC1)c1ccc(Nc2ncc(Cl)c(-c3ccc(Cl)s3)n2)cc1 | binding, competition with immobilised ligand | 1 µM | 10 |
| Cc1cnn2ncc(-c3ccnc(N(C)C)n3)c2c1 | binding | 1 µM | 97 |
| Cc1cnc(Nc2ccc(C(=O)N3CCC(N4CCCC4)CC3)cc2)nc1-c1cc2ccccc2s1 | binding, competition with immobilised ligand | 1 µM | 14 |
| C[C@H]1CCN(c2nccc(-c3cnn4ncccc34)n2)C1 | binding | 1 µM | 83 |
| CCS(=O)(=O)c1cc2cc(C[C@@](O)(CC(C)(C)c3ccc(F)cc3C(N)=O)C(F)(F)F)[nH]c2cn1 | cell-free assay, competition with immobilised ligand | 1 µM | 99 |
| CN(c1nccc(-c2cnn3ncccc23)n1)C1CC1 | binding | 1 µM | 100 |
| c1cncc(-c2cccc(Nc3nccc(NC4CCCCC4)n3)c2)c1 | binding, competition with immobilised ligand | 10 µM | 11 |
| FC(F)(F)Oc1cccc(-c2cnc3ccc(-c4ccncc4)nn23)c1 | cell-free assay, competition with immobilised ligand | 5 µM | 22 |
| O=C(c1ccc(Nc2ncc(Cl)c(-c3ccc(Cl)s3)n2)cc1)N1CCC(N2CCCC2)CC1 | binding, competition with immobilised ligand | 1 µM | 3.4 |
| CCN1CCN(Cc2ccc(C(=O)Nc3ccc(C)c(Oc4ccc5c(c4)CC(=O)N5)c3)cc2C(F)(F)F)CC1 | binding, competition with immobilised ligand | 1 µM | 100 |
| C[C@@H]1CN(c2ccc3ncc(-c4ccc5[nH]nc(C6CC6)c5c4)n3n2)C[C@H](C)O1 | binding, competition with immobilised ligand | 0.5 µM | 76 |
| F[C@@H]1CCN(c2nccc(-c3cnn4ncccc34)n2)C1 | binding | 1 µM | 100 |
| CSc1cccnc1N1CCN(Cc2nc3ccccc3[nH]2)CC1 | cell-free assay, competition with immobilised ligand | 1 µM | 89 |
| N[C@@H]1CCN(c2nccc(-c3cnn4ncccc34)n2)C1 | binding | 1 µM | 100 |
| Cc1cc(C)c(-n2ccn3nc(-c4cccnc4)cc23)cc1NC(=O)c1cc(C#N)cc(S(F)(F)(F)(F)F)c1 | cell-free assay, competition with immobilised ligand | 0.1 µM | 67.4 |
| CNC(=O)[C@@H]1CC[C@@H](n2c(-c3ccc4cnccc4c3)nc3ccc(C(=O)NCc4cccc(C(N)=O)c4)cc32)C1 | binding, competition with immobilised ligand | 1 µM | 100 |
| COc1cccc(CNC(=O)c2nc3scc(COCc4ccc(C(=O)O)cc4)c3c(=O)[nH]2)c1 | cell-free assay, competition with immobilised ligand | 1 µM | 56.3 |
| Nc1ncc2c(n1)-c1c([nH]c3ccc(C#CC4CC4)cc13)CCCC2 | binding, competition with immobilised ligand | 1 µM | 76 |
| CC(C)(C)c1ccc(-c2nc(CBr)nn2-c2cccc(O)c2)cc1 | cell-free assay, competition with immobilised ligand | 10 µM | 83 |
| COc1ccnn2ncc(-c3ccnc(N(C)C)n3)c12 | binding | 1 µM | 74 |
| CNCc1ccccc1-c1csc([C@H](C)Nc2nc(C)nc3cc(OC)c(OC)cc23)c1 | cell-free assay, competition with immobilised ligand | 1 µM | 92 |
| CN(C)c1nccc(-c2cnc3ncccn23)n1 | binding | 1 µM | 78 |
| COc1cc(-c2cn(C3CCc4ccccc4N(CC(F)(F)F)C3=O)nn2)ccc1-n1ccc(C)n1 (stereo not shown) | cell-free assay, competition with immobilised ligand | 1 µM | 88 |
